In publication PMC2655349 (Nuclear medicine and biology, 2009):
Like-named read-outs stand apart in the source and are kept apart here.

Legend:
[1] = rats, ref [11], cited from earlier work
[2] = radiopharmaceutical biodistribution in rats following intravenous injection; assay type: in vivo, rat; settings: male rats, i.v.; for Percentage of Injected Dose per Organ, Blood: blood assumed 7% of body mass
Procedure, shortened: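 67Ga-labelled chelate prepared with ligand in ethanol containing acetylacetone at 70°C for 20 min, diluted with saline to 5–10% ethanol, filtered, purity checked by C18 TLC. Given 1–5 μCi (0.037–0.185 MBq) via femoral vein to ether-anaesthetised male Sprague-Dawley rats. Organs sampled at 1 min and 2 h. Data given as %ID/organ and %ID/g wet tissue; blood taken as 7% and muscle as 42% of body mass.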

[3] = 60-minutes rather than 120-minutes post-injection
[4] = 1 min, based on % injected dose per gram

Row | SMILES | Heart/Blood ratio [1, 3] | Heart/Liver ratio [1, 3] | Heart/Lung ratio [1, 3] | Heart/Blood ratio [1, 4] | Heart/Liver ratio [1, 4] | Heart/Lung ratio [1, 4] | Percentage of Injected Dose per Organ, Brain ([2]; 1 min post-injection) | Percentage of Injected Dose per Organ, Heart ([2]; 1 min post-injection) | Percentage of Injected Dose per Organ, Kidney (1) ([2]; 1 min post-injection) | Percentage of Injected Dose per Organ, Liver ([2]; 1 min post-injection) | Percentage of Injected Dose per Organ, Lungs ([2]; 1 min post-injection) | Percentage of Injected Dose per Organ, Spleen ([2]; 1 min post-injection) | Percentage of Injected Dose per Organ, Blood ([2]; 1 min post-injection) | Percentage of Injected Dose per Organ, Brain ([2]; 120 min post-injection) | Percentage of Injected Dose per Organ, Heart ([2]; 120 min post-injection) | Percentage of Injected Dose per Organ, Kidney (1) ([2]; 120 min post-injection) | Percentage of Injected Dose per Organ, Lungs ([2]; 120 min post-injection) | Percentage of Injected Dose per Organ, Spleen ([2]; 120 min post-injection) | Percentage of Injected Dose per Organ, Blood ([2]; 120 min post-injection)
1 | [C-]#[N+]CC(C)(C)OC.[C-]#[N+]CC(C)(C)OC.[C-]#[N+]CC(C)(C)OC.[C-]#[N+]CC(C)(C)OC.[C-]#[N+]CC(C)(C)OC.[C-]#[N+]CC(C)(C)OC.[Tc] [[^99mTc]Tc-Sestamibi^1+, [^99mTc]Tc-sestamibi] | 208 ± 25 | 5.3 ± 1.7 | 6.5 ± 1.7 | 11.1 ± 0.2 | 1.7 ± 0.1 | 1.3 ± 0.2 |  |  |  |  |  |  |  |  |  |  |  |  | 
2 | [86Rb+].[Cl-] [[^86Rb]RbCl, [^86Rb]rubidium chloride] |  |  |  |  |  |  | 0.08 ± 0.01 Percentage of Injected Dose per Organ | 2.86 ± 0.38 Percentage of Injected Dose per Organ | 6.7 ± 1.1 Percentage of Injected Dose per Organ | 5.4 ± 0.8 Percentage of Injected Dose per Organ | 2.0 ± 0.3 Percentage of Injected Dose per Organ | 0.32 ± 0.08 Percentage of Injected Dose per Organ | 3.61 ± 0.28 Percentage of Injected Dose per Organ | 0.12 ± 0.01 Percentage of Injected Dose per Organ | 0.69 ± 0.02 Percentage of Injected Dose per Organ | 1.01 ± 0.04 Percentage of Injected Dose per Organ | 1.11 ± 0.01 Percentage of Injected Dose per Organ | 0.71 ± 0.13 Percentage of Injected Dose per Organ | 1.43 ± 0.08 Percentage of Injected Dose per Organ
